An excerpt weighted towards active compounds, which were near 2.1% of everything screened.
GRK2 inh – blocks RNA aptamer binding to human GRK2; bead flow cytometry, FAM-aptamer displacement from GRK2; inhibition of aptamer binding, % at 10 µM; actives 0.59% (n = 330,000);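 active = inhibition of aptamer binding above 40%, roughly 3 SD of noise, on plates passing a quality check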;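 also: median bead fluorescence of bound FAM aptamer so fluorescent compounds give negative values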
LMPTP inh – blocks human LMPTP phosphatase | actives 0.22% (n = 360,000) | inhibition, % at 20 µM | recombinant LMPTP-A, OMFP fluorogenic substrate, fluorescence intensity | AID 651560 | P24666;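 active = compounds that cut the enzyme signal by at least half of the control window in the single-dose screen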;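 also: plate controls were DMSO wells with enzyme plus substrate for no effect and substrate without enzyme for full effect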
Target sequence (P24666 whole entry, looked up): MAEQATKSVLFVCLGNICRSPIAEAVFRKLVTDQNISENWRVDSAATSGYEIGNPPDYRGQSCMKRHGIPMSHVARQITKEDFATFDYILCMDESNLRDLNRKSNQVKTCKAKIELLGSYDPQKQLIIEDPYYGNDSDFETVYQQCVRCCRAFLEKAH
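Test system: LMPTP-A phosphatase enzyme; input: 0.625 nM LMPTP-A final; reagent: OMFP substrate, 400 µM final; compound dosing: 20 µM single dose, 3% DMSO; incubation: 50 min dark incubation at room temperature; measured by: endpoint fluorescence intensity from OMFP dephosphorylation; measure: % inhibition relative to no-enzyme and uninhibited control wells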
Scp1 inh – Scp-1 (human) phosphatase inhibition; Q9GZU7; Recombinant Scp1, phosphopeptide, malachite green phosphate absorbance; inhibition, % at 20 µM; actives 0.88% (n = 340,000); AID 493091;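 active = inhibition above about 50% at 20 µM, limit read from the data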;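 also: plate controls were DMSO wells with enzyme for no effect and wells lacking enzyme for full effect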
Target sequence (Q9GZU7 76-261 limits assumed): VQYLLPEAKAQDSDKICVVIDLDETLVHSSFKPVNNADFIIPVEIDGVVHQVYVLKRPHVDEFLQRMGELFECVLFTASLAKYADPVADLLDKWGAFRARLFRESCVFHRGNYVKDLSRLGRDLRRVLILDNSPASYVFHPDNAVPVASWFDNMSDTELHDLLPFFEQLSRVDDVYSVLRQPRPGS
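System: SCP-1 catalytic domain; Reagent: Phospho 17-mer peptide substrate; Doses: one concentration, 20 µM, with 1.0% DMSO; Incubation: 45 min room-temperature reaction, 5 min colour, 30 min stabiliser; Signal: Phosphate-binding colour reagent, absorbance read at 630 nm.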
SUMO1-SIM PPI – SUMO1-SIM interaction modulation | SUMO1 binding to a labelled peptide, TR-FRET, 1 h | actives 0.33% (n = 360,000) | P63165 | inhibition, % at 20 µM; in the data active = inhibition above about 37%
Target sequence (P63165 whole entry, looked up): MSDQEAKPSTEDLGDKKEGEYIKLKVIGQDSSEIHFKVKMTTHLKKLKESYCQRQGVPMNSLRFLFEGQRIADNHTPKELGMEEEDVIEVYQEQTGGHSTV
DNMT1 block – blocks human DNA methyltransferase DNMT1; P26358; DNMT1 molecular beacon, Hinp1I cleavage, fluorescence; inhibition (reported as % activation of signal), % at 10 µM; actives 0.83% (n = 360,000); in the data active = inhibition above about 50%
STEP block – inhibitors of human striatal-enriched phosphatase STEP. recombinant STEP, OMFP fluorogenic substrate, fluorescence. inhibition, % at 20 µM. actives 0.25% (n = 360,000). AID 588621;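 active = inhibition at 20 µM, scaled per plate between control wells, above about 37%, limit read from the data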;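 also: 0% = DMSO with enzyme and substrate and 100% = substrate only without enzyme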
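Assay system: isolated STEP enzyme / Timing: 20 min at room temperature, dark / Doses: 20 µM, 1% DMSO / Technique: fluorescence intensity, excitation 480 nm, emission 540 nm / Reagent: fluorogenic phosphatase substrate OMFP at 25 µM final / Measure: percent inhibition scaled to no-enzyme and uninhibited-enzyme controls, plate-pattern corrected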
DNMT1 confirm – confirmation of human DNMT1 inhibitors | shares compounds with DNMT1 block | DNMT1 molecular beacon HinP1I cleavage, fluorescence | inhibition, % at 10 µM | actives 8% (n = 2,300);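 active = average inhibition of at least 30% in the single-concentration confirmation test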
Beacon interf – counter-screen for DNMT1 inhibitors: spectral interference; shares compounds with DNMT1 block; DNMT1 molecular beacon spectral interference counterscreen, fluorescence 485/520; actives 1% (n = 2,300); activation (fluorescence interference), % at 10 µM; AID 602387;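 active = activation of at least 30% at 10 µM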;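 also: DNMT1 catalytic domain with a HinP1I cleavage step and a FAM/dabcyl DNA beacon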
Starred values were filed as active, the others as inactive; nt = no result given.

SMILES | GRK2 inh | LMPTP inh | Scp1 inh | SUMO1-SIM PPI | DNMT1 block | STEP block | DNMT1 confirm | Beacon interf
CCOC(=O)N1CCC(NS(=O)(=O)c2ccc3c(c2)oc(=O)n3C)CC1 | 0 | 0 | -3 | 0 | 53* | -1 | 3 | 4
CC(=O)Nc1cccc(-c2cn3ccccc3n2)c1 | 0 | 2 | -3 | 1 | 1 | 2 | nt | nt
O=C(CCN1C(=O)/C(=C\c2ccco2)SC1=S)Nc1ccc(C(=O)O)c(O)c1 | 13 | 23 | 80* | 66* | 91* | 43* | 16 | 0
CC1CCN(C(=O)c2cc3c(=O)n4ccccc4nc3s2)CC1 | 0 | 0 | -1 | -34 | 1 | 1 | nt | nt
Cc1ccc(/C=c2\sc3nc(-c4ccco4)nn3c2=O)o1 | 28 | 61* | 81* | 44* | 105* | 72* | 0 | -1
CC1CCc2c(nc3ncnn3c2NCCc2ccccc2F)C1 (stereo not drawn) | 6 | 0 | -4 | 9 | 0 | -3 | nt | nt
CC(=O)N1CCc2cc(S(=O)(=O)CCC(=O)N3CCN(c4ccccc4F)CC3)ccc21 | 5 | 0 | 5 | -4 | 3 | 0 | nt | nt
O=C(CCN1C(=O)/C(=C/C=C/c2ccccc2)SC1=S)Nc1cccnc1 | 7 | 4 | -6 | -8 | 62* | 0 | 0 | 0
CCOC(=O)C1CCCN(C(=O)c2cc3c(=O)n4ccccc4nc3s2)C1 (stereo not drawn) | 4 | 1 | 2 | -34 | 87* | -1 | 2 | 4
CCO[C@H]1OC(C(=O)NCc2ccccc2)=C[C@@H](C2CC2)[C@@H]1CCCO | 0 | -2 | -5 | -8 | 6 | -1 | nt | nt
Cc1cc(Br)cc(/C=N/NC(=O)c2ccc3c(c2)OCO3)c1O | 0 | 5 | 2 | -2 | 48 | 2 | nt | nt
Cc1ccc(NC(=O)c2ccc(NC(=O)c3ccccc3)cc2)cc1C | 0 | 5 | -8 | 19 | 57* | -2 | 4 | 5
COc1cccc(CNC(=O)Cc2nc3nc(C)cc(C)n3n2)c1 | 0 | 0 | -12 | -2 | 4 | -2 | nt | nt
CC(=O)Nc1ccc(NC(=O)C2CCCN2C(=O)NCc2ccccc2)cc1 (stereo not drawn) | 0 | -1 | -7 | 1 | 88* | 4 | 2 | 3
CN(C)CCNC(=O)c1cccc(-c2cnc3c(NC=O)cc(-c4ccccc4F)cn23)c1 | nt | -3 | nt | 9 | -4 | 2 | nt | nt
COc1ccc2c3c([nH]c2c1)C(C)N(CCC(=O)NN)CC3 (stereo not drawn) | 0 | 0 | -6 | -3 | 64* | 8 | 4 | 4
CSc1ccc(/C=C(/NC(=O)c2ccc(C)cc2)C(=O)Nc2cccc(C)c2)cc1 | 0 | 0 | -3 | 1 | 55* | 1 | 0 | 2
Cc1sc(NC(=O)c2sc3nc4c(C)cccc4cc3c2N)c(C#N)c1C | 0 | 3 | -4 | 6 | 88* | 3 | 9 | -1
CCN1CCN(C(=O)CCc2nnc(CCCCc3ccccc3)o2)[C@@H](C)C1=O | 3 | 1 | -2 | -4 | -5 | 3 | nt | nt
Cc1ccc2cc(CCNC(=O)C(=O)c3c(C)[nH]c4ccccc34)c(=O)[nH]c2c1 | 0 | -1 | -5 | 4 | -3 | 0 | nt | nt
CCN(CC)S(=O)(=O)c1ccc(N(C)C)c(NC(=O)CSCc2c(C)noc2C)c1 | 0 | 0 | 2 | 2 | 1 | -1 | nt | nt
Clc1ccccc1Nc1nc(-c2ccncc2)nc2ccccc12 | 1 | 1 | -4 | -4 | 3 | 0 | nt | nt
CCCn1ncc(/C=N/O)c1C | 1 | -2 | 15 | 0 | -2 | -2 | nt | nt
COc1ccc2nc(/C(C#N)=C\c3ccc(Oc4ccc([N+](=O)[O-])cn4)cc3)[nH]c2c1 | 0 | 3 | -3 | -3 | 57* | 2 | 2 | 2
COc1ccc(-c2cc(NC=O)c3ncc(-c4cccc(C(=O)NCCN(C)C)c4)n3c2)cn1 | nt | -2 | nt | -33 | -1 | 3 | nt | nt

Screening data as filed in PubChem BioAssay.
